Results on 55 sequences are retold here after the array DNA melting data of Ke et al. (doi:10.1101/2024.01.08.574731).

A short description of data set [1]: melting temperature; fluorescence melt of hairpins on a sequencing array, two-state fit, raised by 9.35 °C to match UV melts. To be noted: sodium 0.088 M. The method in brief: (§1)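 On a sequenced MiSeq flow cell, library hairpins with annealed Cy3 and quencher oligos were imaged for Cy3 fluorescence in 2.5 °C steps up to 60 °C, in 50 mM Na-HEPES pH 8.0, 25 mM NaCl. Normalisation used pre-quench Cy3 and control constructs. Bootstrapped two-state fits gave melting temperature and folding enthalpy, combined by inverse variance across four replicates and with fitted temperatures raised by 9.35 °C to match UV melts.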

A short description of data set [2]: folding enthalpy; higher = less favourable; fluorescence melt of hairpins on a sequencing array, two-state fit. To be noted: sodium 0.088 M. The gist of the method: as §1

Turning to CGTACGAAAGTACG (((((....))))), the Tm in data set [1] was 68.9 °C. Also, the folding enthalpy in data set [2] was -26.7 kcal/mol.

Turning to CGTACGGAAACGTTAACG ((((((....)))..))), in data set [1], the Tm was 37.3 °C. Also, the folding enthalpy in data set [2] was -16.7 kcal/mol.

Take CGTAGCGGAAACGCACG (((.(((....)))))): in data set [1], the Tm was determined as 53.1 °C. Also, the folding enthalpy in data set [2] was -22.2 kcal/mol.

In the case of CGTATGCGGAAACGCACG (((..(((....)))))), the Tm in data set [1] amounted to 40.7 °C. Further, the folding enthalpy in data set [2] was -9.53 kcal/mol.

As to CGTCACGGAAACGTACG (((.(((....)))))), the Tm in data set [1] worked out at 40 °C. Moreover, the folding enthalpy in data set [2] was -22.8 kcal/mol.

Turning to CGTCAGAAATGACG (((((....))))), the Tm in data set [1] was 51.6 °C. In addition, the folding enthalpy in data set [2] was -24.5 kcal/mol.

For the sequence CGTCCCCGGAAACGGACG (((..(((....)))))), in data set [1], the Tm came out at 42.2 °C. In data set [2], the folding enthalpy was -21.1 kcal/mol.

For the sequence CGTCCGCGGAAACGCACG (((..(((....)))))), the Tm in data set [1] was found to be 33.5 °C. Besides, in data set [2], the folding enthalpy was -12 kcal/mol.

Regarding CGTCCGGAAACGGCAACG ((((((....)))..))), the Tm in data set [1] was 38.5 °C. Besides, the folding enthalpy in data set [2] was -14.8 kcal/mol.

On to CGTCCGGAAACGGGAACG ((((((....)))..))), for which the Tm in data set [1] is 38.9 °C. For the same sequence, the folding enthalpy in data set [2] was -22.5 kcal/mol.

For the sequence CGTCGCGGAAACGCAACG (((.(((....))).))), the Tm in data set [1] is 50.5 °C. For the same sequence, the folding enthalpy in data set [2] was -28.8 kcal/mol.

As for CGTCGCGGAAACGCACG (((.(((....)))))), the Tm in data set [1] is 50.5 °C. In addition, the folding enthalpy in data set [2] was -19.4 kcal/mol.

In the case of CGTCGGAAACGACG (((((....))))), the Tm in data set [1] amounted to 69.2 °C. Further, in data set [2], the folding enthalpy is -27.6 kcal/mol.

For the sequence CGTCGTCGGAAACGAACG (((..(((....)))))), the Tm in data set [1] stood at 48.8 °C. For the same sequence, the folding enthalpy in data set [2] was -24.9 kcal/mol.

On to CGTCTACGGAAACGTACG (((..(((....)))))), for which the Tm in data set [1] turned out to be 31.5 °C. Moreover, the folding enthalpy in data set [2] was -11.6 kcal/mol.

Take CGTGACCGGAAACGGACG (((..(((....)))))): the Tm in data set [1] came to 36.2 °C. Moreover, the folding enthalpy in data set [2] is -15.7 kcal/mol.

With CGTGACGGAAACGTTACG (((.(((....))).))), in data set [1], the Tm is 52.2 °C. In data set [2], the folding enthalpy was -29.3 kcal/mol.

CGTGCGGAAACGCAAACG ((((((....)))..))): the Tm in data set [1] turned out to be 45.3 °C. Further, the folding enthalpy in data set [2] was -19.9 kcal/mol.

For the sequence CGTGCGGAAACGCAACG ((((((....))).))), the Tm in data set [1] is 53.9 °C. Besides, the folding enthalpy in data set [2] was -27.5 kcal/mol.

Consider CGTGCGGAAACGCGACG ((((((....))).))), for which the Tm in data set [1] is 55.1 °C. Further, the folding enthalpy in data set [2] was -23.5 kcal/mol.

In the case of CGTGCGGAAACGCTACG ((((((....))).))), the Tm in data set [1] was 50.6 °C. For the same sequence, the folding enthalpy in data set [2] is -27.6 kcal/mol.

Turning to CGTGGCGGAAACGCGACG (((.(((....))).))), the Tm in data set [1] came to 57.7 °C. Also, the folding enthalpy in data set [2] is -35.6 kcal/mol.

Regarding CGTGGCGGAAACGCTACG (((.(((....))).))), the Tm in data set [1] amounted to 59.6 °C. Further, in data set [2], the folding enthalpy was -33.8 kcal/mol.

On to CGTGGGCGGAAACGCACG (((..(((....)))))), for which the Tm in data set [1] worked out at 53.1 °C. For the same sequence, the folding enthalpy in data set [2] was -13.4 kcal/mol.

In the case of CGTTAACGGAAACGTACG (((..(((....)))))), the Tm in data set [1] was 37 °C. Also, the folding enthalpy in data set [2] was -17.6 kcal/mol.

In the case of CGTTACGGAAACGTGACG (((.(((....))).))), the Tm in data set [1] is 51.5 °C. The folding enthalpy in data set [2] was -52.2 kcal/mol.

For the sequence CGTTCCGGAAACGGACG (((.(((....)))))), the Tm in data set [1] worked out at 49.9 °C. In data set [2], the folding enthalpy is -30.8 kcal/mol.

Turning to CGTTCGCGGAAACGCACG (((..(((....)))))), the Tm in data set [1] was determined as 40.4 °C. Besides, in data set [2], the folding enthalpy was -13.6 kcal/mol.

With CGTTCGGAAACGAGCACG ((((((....)))..))), the Tm in data set [1] turned out to be 30.7 °C. Moreover, the folding enthalpy in data set [2] is -13.2 kcal/mol.

CGTTCGGAAACGATCACG ((((((....)))..))): in data set [1], the Tm was 30.9 °C. Besides, in data set [2], the folding enthalpy is -13.9 kcal/mol.

In the case of CGTTCTCGGAAACGAACG (((..(((....)))))), the Tm in data set [1] is 35.8 °C. Also, in data set [2], the folding enthalpy is -19.2 kcal/mol.

CGTTGCGGAAACGCTACG (((.(((....))).))): in data set [1], the Tm came to 56 °C. The folding enthalpy in data set [2] was -33.4 kcal/mol.

CGTTTTCGGAAACGAACG (((..(((....)))))): the Tm in data set [1] came out at 37 °C. Also, the folding enthalpy in data set [2] was -12.1 kcal/mol.

For CTACAGAAATGTAG (((((....))))), the Tm in data set [1] was determined as 36.5 °C. The folding enthalpy in data set [2] is -13.3 kcal/mol.

In the case of CTACGGAAACGTAG (((((....))))), in data set [1], the Tm came out at 49.4 °C. Also, the folding enthalpy in data set [2] was -24.9 kcal/mol.

For the sequence CTATCGAAAGATAG (((((....))))), the Tm in data set [1] was 47.1 °C. Also, the folding enthalpy in data set [2] was -21.7 kcal/mol.

With CTGTGGAAACACAG (((((....))))), the Tm in data set [1] came to 52.1 °C. Further, the folding enthalpy in data set [2] is -19.7 kcal/mol.

For CTGTTGAAAAACAG (((((....))))), the Tm in data set [1] was found to be 42.3 °C. In addition, the folding enthalpy in data set [2] was -23.7 kcal/mol.

Consider CTTTCGAAAGAAAG (((((....))))), for which the Tm in data set [1] was 47.3 °C. Also, in data set [2], the folding enthalpy was -19.3 kcal/mol.

As to CTTTGGAAACAAAG (((((....))))), the Tm in data set [1] was determined as 37.1 °C. Besides, the folding enthalpy in data set [2] was -22.4 kcal/mol.

With CTTTTGAAAAAAAG (((((....))))), in data set [1], the Tm was found to be 30.1 °C. In data set [2], the folding enthalpy is -7.85 kcal/mol.

GAAAAAGCGAAAGCTTTC (((..(((....)))))): the Tm in data set [1] came out at 33.2 °C. Further, in data set [2], the folding enthalpy was -12.1 kcal/mol.

On to GAAAACCCGAAAGGGTTC (((..(((....)))))), for which the Tm in data set [1] amounted to 39.8 °C. Further, in data set [2], the folding enthalpy was -8.48 kcal/mol.

For the sequence GAAAACGAAAGTTTCTTC ((((((....)))..))), the Tm in data set [1] is 46.6 °C. For the same sequence, the folding enthalpy in data set [2] was -35 kcal/mol.

With GAAAACGAAAGTTTTTTC ((((((....)))..))), in data set [1], the Tm was found to be 38.9 °C. The folding enthalpy in data set [2] is -20.7 kcal/mol.

Turning to GAAAACGGAAACGTTTCC (.(((((....))))).), the Tm in data set [1] is 34.1 °C. In data set [2], the folding enthalpy was -15.1 kcal/mol.

For the sequence GAAAACGGAAACGTTTTC (((((((....))))))), in data set [1], the Tm came to 57.9 °C. Also, in data set [2], the folding enthalpy is -39.4 kcal/mol.

In the case of GAAAATGCGAAAGCATTC (((..(((....)))))), in data set [1], the Tm came out at 32.7 °C. In data set [2], the folding enthalpy was -10 kcal/mol.

For GAAAATGGAAACGTTTTC (((((.(....).))))), the Tm in data set [1] was 37.8 °C. In data set [2], the folding enthalpy was -32.3 kcal/mol.

With GAAACACGAAAGTGCTTC (((.(((....))).))), the Tm in data set [1] stood at 43.8 °C. The folding enthalpy in data set [2] is -22.5 kcal/mol.

For the sequence GAAACACGAAAGTGGTTC (((.(((....))).))), the Tm in data set [1] stood at 55 °C. In addition, in data set [2], the folding enthalpy was -44.3 kcal/mol.

GAAACAGCGAAAGCTTTC (((..(((....)))))): the Tm in data set [1] worked out at 29.1 °C. The folding enthalpy in data set [2] is -15.3 kcal/mol.

On to GAAACAGGAAACCGTTTC (((((.(....).))))), for which the Tm in data set [1] worked out at 35.8 °C. Besides, in data set [2], the folding enthalpy was -24.3 kcal/mol.

Turning to GAAACAGGAAACTGTTCC (.(((((....))))).), the Tm in data set [1] was found to be 35.3 °C. The folding enthalpy in data set [2] is -14.9 kcal/mol.

With GAAACCCGAAAGGGATTC (((.(((....))).))), in data set [1], the Tm is 49.3 °C. In addition, the folding enthalpy in data set [2] is -23.6 kcal/mol.
